Most compounds without a hit are left out; they make up all but 1.8% or so of the library.
TCR-CD3 inh: inhibitors of human TCR-CD3 interaction, primary screen, biochemical, fluorescence, TAMRA-labeled TCR probe; T-cell receptor (TCR); inhibition, % at 9.4 µM; actives 0.37% (n = 360,000); AID 651800, 2012;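 also: recombinant mutant TCR 2C K166C tagged with TAMRA read by polarization; 0% = receptor in buffer alone and 100% = receptor with positive control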
HTRA1 inh: HTRA1 serine protease inhibitors, primary screen, biochemical, fluorescence polarization, HTS; recombinant HTRA1, FP-rhodamine activity-based probe; inhibition, % at 5.96 µM; actives 0.5% (n = 340,000); in the data active = inhibition above about 36%;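 also: 0% = enzyme with DMSO and 100% = wells lacking enzyme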
ABHD4 inh: ABHD4 inhibitors, primary screen, biochemical, fluorescence polarization, mouse | (Lyso)-N-acylphosphatidylethanolamine lipase (Mus musculus), Q8VD66 | inhibition, % at 8.92 µM | purified mABHD4, FP-Rh probe fluorescence polarization | actives 0.54% (n = 370,000) | AID 720543, 2013;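 active = inhibition exceeding the mean over every tested compound plus 3 SD, cut at about 30% in these data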;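 also: 0% = plate median of compound wells and 100% = S159A mutant with DMSO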
Target sequence (Q8VD66 whole entry, looked up): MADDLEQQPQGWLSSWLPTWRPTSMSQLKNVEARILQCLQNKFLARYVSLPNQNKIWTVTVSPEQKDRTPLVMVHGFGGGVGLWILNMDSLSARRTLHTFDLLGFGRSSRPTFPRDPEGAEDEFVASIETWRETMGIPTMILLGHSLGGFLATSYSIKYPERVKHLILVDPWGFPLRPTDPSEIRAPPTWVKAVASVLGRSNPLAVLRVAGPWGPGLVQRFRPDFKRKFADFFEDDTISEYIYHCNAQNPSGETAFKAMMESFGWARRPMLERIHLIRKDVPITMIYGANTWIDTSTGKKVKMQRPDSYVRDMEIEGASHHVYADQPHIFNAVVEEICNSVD
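Material: mouse ABHD4 enzyme, wild type; Benchmarks: S159A mutant high control, sample median low control; Buffer or medium: HEPES pH 7.0, NaCl, Pluronic buffer; Signal: fluorescence polarization; Read-out: percent inhibition of probe binding, normalized to plate controls; Timing: pre-incubation 45 min, probe exposure 60 min, at 25 °C; Dosing: 8.92 µM, single dose.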
ARNT-TACC3 inh: disruptors of ARNT/TACC3 protein interaction, primary screen, biochemical, AlphaScreen, single concentration; Transforming acidic coiled-coil-containing protein 3 (Homo sapiens), Q9Y6A5; inhibition, % at 9.99 µM; AID 623870, 2012; actives 0.66% (n = 390,000); AlphaScreen His-ARNT PAS-B/GST-TACC3 binding, luminescence; TACC3 fragment carries E629A point mutation;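 active = mean inhibition of replicates at least 50% and at least half of replicates each reaching 50%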;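 also: 0% = complete ARNT plus TACC3 wells and 100% = ARNT alone without TACC3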
SIAE inh: human SIAE inhibitors, primary screen, biochemical, fluorescence polarization, FP-Rh probe, 1536-well HTS; inhibition, % at 9.66 µM; AID 1053197, 2014; actives 0.69% (n = 370,000); SIAE FP-Rh probe binding; Sialate O-acetylesterase (Homo sapiens), Q9HAT2;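 active = inhibition above a cutoff: mean of compounds within the control limits plus 3 SD of those, cut at about 17% in these data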;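 also: 0% = plate median of compound wells and 100% = probe without SIAE protein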
BSA probe FL: compounds interfering with TAMRA-BSA probe, counter-screen for TCR-CD3 interaction inhibitor project, biochemical, fluorescence, TAMRA-labeled BSA. shares compounds with TCR-CD3 inh. TAMRA-labeled BSA probe fluorescence counterscreen. inhibition, % at 9.4 µM. actives 10% (n = 1,200). AID 652035, 2013; in the data active = inhibition above about 23%;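 also: 0% = buffer low control and 100% = reference high control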
TCR-CD3 conf: TCR-CD3 interaction inhibitors, retest, confirmation, biochemical, fluorescence, TAMRA-labeled TCR probe | inhibition, % at 9.4 µM | TAMRA-labeled TCR probe fluorescence binding assay | actives 48% (n = 1,200) | AID 652036, 2013 | shares compounds with TCR-CD3 inh
Numbers without * were called inactive; nt = not tested or not shown. Rule as the data show it, unless noted: active = inhibition above about 19%; inactive = the rest.

SMILES	TCR-CD3 inh	HTRA1 inh	ABHD4 inh	ARNT-TACC3 inh	SIAE inh	BSA probe FL	TCR-CD3 conf
COc1ccc(-c2nn(-c3ccccc3)cc2/C=C/C(=O)N(C)CC(=O)Nc2cccc(F)c2)cc1OC	26*	-120	-101	4	-89	13	26*
O=C(N[C@@H]1CC[C@@H](CCn2cc(C3(O)CCCC3)nn2)O[C@H]1CO)C1CC1	nt	nt	nt	-4	nt	nt	nt
Cc1ccc(N2CC(C(=O)NCc3cccs3)CC2=O)cc1C (configuration not stated)	-6	2	-2	-30	16	nt	nt
COc1ccc(C(=O)N/N=C\c2ccc(OC)c(COc3ccccc3Br)c2)c(OC)c1	26*	-67	-54	-6	-84	16	32*
COc1ccc(S(=O)(=O)N[C@@H]2CC[C@@H](CC(=O)NCc3ccccc3F)O[C@@H]2CO)cc1	nt	nt	nt	10	nt	nt	nt
C[C@@H]1CN([C@H](C)CO)C(=O)c2cc(NC(=O)Nc3ccc(C(F)(F)F)cc3)ccc2O[C@@H]1CN(C)S(=O)(=O)c1ccc(F)cc1	nt	nt	nt	-2	nt	nt	nt
CCN1C(=O)CSC1=Nc1ccc(OC)cc1	4	3	0	-8	-7	nt	nt
CN(C)CC(=O)Nc1ccc2c(c1)[C@H]1C[C@@H](CC(=O)NCc3cc(F)ccc3F)O[C@@H](CO)[C@H]1O2	nt	nt	nt	-5	nt	nt	nt
CO[C@H]1CN(C)C(=O)c2cc(NS(=O)(=O)c3ccc(C)cc3)ccc2OC[C@H](C)N(C)C[C@H]1C	nt	nt	nt	17	nt	nt	nt
Cc1ccc(C(=O)NCCCC(=O)O)o1	41*	0	-9	-2	-5	1	1
COc1ccccc1NC(=O)Nc1ccc2c(c1)C(=O)N(C)C[C@H](OC)[C@@H](C)CN[C@H](C)CO2	nt	nt	nt	0	nt	nt	nt
CCOC(=O)C1=C(N)Oc2cc(C)oc(=O)c2C1c1cccnc1 (configuration not stated)	21*	0	2	-6	2	3	0
Oc1ccc(C=Nc2ccc(N3CCOCC3)cc2)c(O)c1	-5	35	27	nt	6	nt	nt
COc1ccc(NC(=O)N(C)C[C@H]2Oc3ccc(NS(=O)(=O)c4ccc(OC)cc4)cc3CC(=O)N([C@H](C)CO)C[C@H]2C)cc1	nt	nt	nt	-5	nt	nt	nt
CCCN1C[C@@H](C)[C@@H](OC)CN(C)C(=O)c2ccc(NC(=O)CC(F)(F)F)cc2OC[C@@H]1C	nt	nt	nt	5	nt	nt	nt
CCCC(=O)NNC(=O)c1c(O)c2ccccc2[nH]c1=O	34*	15	2	nt	1	-2	28*
O=C(NNC(=O)c1c(O)c2ccccc2[nH]c1=O)c1ccccc1	41*	6	0	0	6	-7	22*
CC(=O)c1c(C)[nH]c(C(=O)OCc2nnc(-c3ccc([N+](=O)[O-])cc3)o2)c1C	26*	8	18	10	10	2	9
Cc1nc(S/C(=C/c2ccc(OCc3ccc(C(=O)O)cc3)cc2)C(=O)O)n[nH]1	22*	-4	-21	9	-3	-6	32*
O=C(CSc1nnc2ccccn12)NC(=O)c1cccc([N+](=O)[O-])c1	-3	-6	7	2	0	nt	nt
COC(=O)c1cccc(/C=N/NC(N)=S)c1O	34*	11	0	67*	15	-25	4
CCCNC(=O)C[C@H]1CC[C@H]2[C@@H](COc3ccc(NC(=O)c4ccno4)cc3C(=O)N2C)O1	nt	nt	nt	-21	nt	nt	nt
COC(=O)C(NC(=O)CSc1nc(N)cc(=O)[nH]1)c1ccccc1 (configuration not stated)	-4	5	0	-8	-3	nt	nt
O=C(CC1SC(=O)NC1=O)Oc1ccc(/C=N/NC(=O)c2ccccc2O)cc1 (configuration not stated)	32*	10	6	1	9	-15	11
C[C@@H]1CN([C@H](C)CO)C(=O)c2cccc(NS(=O)(=O)c3cccs3)c2O[C@H]1CN(C)C	nt	nt	nt	-8	nt	nt	nt
SMILES	TCR-CD3 inh	HTRA1 inh	ABHD4 inh	ARNT-TACC3 inh	SIAE inh	BSA probe FL	TCR-CD3 conf
Cc1cc([N+](=O)[O-])cc(/C=N\NC(=O)C2COc3ccccc3O2)c1O (configuration not stated)	31*	10	4	43*	2	-1	29*
C[C@H](O)C#Cc1cnc2c(c1)C(=O)N([C@H](C)CO)C[C@H](C)[C@H](CN(C)C(=O)Cc1ccncc1)O2	nt	nt	nt	0	nt	nt	nt
CCCC(=O)NC(c1ccccc1OC)c1ccc2cccnc2c1O (configuration not stated)	nt	34	nt	-9	nt	nt	nt
CCc1ccc(N2CC(C(=O)OCc3nc4ccsc4c(=O)[nH]3)CC2=O)cc1 (configuration not stated)	27*	12	3	nt	-2	-11	12
C/C(=N\NC(=O)c1ccc(NS(=O)(=O)c2cccs2)cc1)c1ccc(O)cc1O	19*	17	4	23	0	-12	20*
C[C@H]1CN([C@@H](C)CO)C(=O)Cc2cc(N(C)C)ccc2O[C@@H]1CN(C)C	nt	nt	nt	-4	nt	nt	nt
O=C(Cc1ccccn1)NCC[C@H]1CC[C@H](NC(=O)Nc2ccccc2)[C@H](CO)O1	nt	nt	nt	4	nt	nt	nt
NC(=S)N=Nc1c(O)[nH]c2ccc(F)cc12	-3	7	9	6	-4	nt	nt
O=C(NCC1CCCO1)C(=O)N/N=C/c1ccc(O)c(Cl)c1 (configuration not stated)	-8	1	3	-1	8	nt	nt
Cc1cnc(C(=O)OCc2nc3ccsc3c(=O)[nH]2)cn1	28*	-1	5	nt	-3	-13	16
CNC(=O)C[C@@H]1CC[C@H]2[C@H](COc3ccc(NC(=O)c4ccccc4Cl)cc3C(=O)N2C)O1	nt	nt	nt	4	nt	nt	nt
O=C(C[C@H]1CC[C@@H](NC(=O)c2ccccc2)[C@H](CO)O1)NCc1ccc(Oc2ccccc2)cc1	nt	nt	nt	-1	nt	nt	nt
Cc1ccc(NC(=O)CSc2ccc3nnc(-c4ccccn4)n3n2)cc1	3	3	6	20	5	nt	nt
COc1ccc(/C(C)=N/NC(=O)c2cccc(S(=O)(=O)N3CCCC3)c2)c(O)c1	34*	16	16	40	15	-17	20*

From PubChem BioAssay
